For orientation: ED50 means the dose at which the effect has come halfway, by size or by number of responders. As usually defined, the IC50 is the concentration that inhibits the measured activity by half. The term inhibition denotes the change of the read-out against control, counted positive when it falls. A high value points to a strong effect.

In test [1] the test system is Cricetinae gen. sp. Briefly: In vivo dose effecting the cholesteryl esters in cholesterol-fed hamsters at a dose of 50(mpk). Format: functional.
Test [2] relates to Cricetinae gen. sp. Briefly: In vivo effect on cholesteryl esters in cholesterol-fed hamsters at a dose of 50(mpk). Format: functional. Put shortly: (§1)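 Male golden Syrian hamsters (100–125 g) were fed a high-cholesterol diet for 7 days. Compound was given by oral gavage in 0.2 mL corn oil/day. Liver lipids were Folch-extracted and hepatic cholesteryl ester measured by HPLC. Results are given as percent change versus cholesterol-fed controls dosed with vehicle alone.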

The test system of test [3] is Cricetinae gen. sp. Briefly: In vivo effect on serum cholesterol level of cholesterol-fed hamsters at a dose of 50(mpk). Format: functional.
The subject of test [4] is Cricetinae gen. sp. Briefly: In vivo effect on cholesteryl esters level of cholesterol-fed hamsters at a dose of 50 mg/kg per oral. The test is classed as functional. An outline of the steps:
as §1

In test [5] the target is T1, Sterol O-acyltransferase 1 (Rattus norvegicus, UniProt O70536).
T1 sequence (O70536 whole entry): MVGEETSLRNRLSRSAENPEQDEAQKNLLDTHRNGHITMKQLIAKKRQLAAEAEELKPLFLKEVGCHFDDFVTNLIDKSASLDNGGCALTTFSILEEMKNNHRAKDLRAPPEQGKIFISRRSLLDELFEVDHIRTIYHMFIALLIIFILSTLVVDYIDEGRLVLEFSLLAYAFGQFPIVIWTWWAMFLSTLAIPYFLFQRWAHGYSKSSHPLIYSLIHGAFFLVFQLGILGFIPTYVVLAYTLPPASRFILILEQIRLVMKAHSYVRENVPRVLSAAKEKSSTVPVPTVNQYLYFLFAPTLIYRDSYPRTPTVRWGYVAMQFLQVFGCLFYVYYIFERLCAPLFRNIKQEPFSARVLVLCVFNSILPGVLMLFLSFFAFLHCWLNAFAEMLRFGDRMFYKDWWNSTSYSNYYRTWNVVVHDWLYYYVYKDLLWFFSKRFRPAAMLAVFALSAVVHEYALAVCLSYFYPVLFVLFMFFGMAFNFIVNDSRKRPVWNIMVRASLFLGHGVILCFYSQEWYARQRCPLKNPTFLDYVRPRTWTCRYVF
Briefly: In vitro inhibition of acyl coenzyme A:cholesterol acyltransferase 1, rat liver microsomal assay. An outline of the steps:
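Compound added from DMSO stock and preincubated 15 min at 37 °C. [³H]oleoyl-CoA (10 µM final, 1 µCi) then added for 15 min at 37 °C. Cholesteryl [³H]oleate separated by silica TLC and counted by liquid scintillation.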

Test [6] deals with Cricetinae gen. sp. Briefly: In vivo effect on serum cholesterol level of cholesterol-fed hamsters at a dose of 50 mg/kg per oral. Format: functional.
The target of test [7] is T2, Sterol O-acyltransferase 1 (Rattus norvegicus) (UniProt O70536).
T2 sequence (whole entry): T1 sequence (O70536 whole entry)
Briefly: In vitro ability of compound to inhibit Acyl coenzyme A:cholesterol acyltransferase 1 using rat liver microsomal assay. The settings on record: concentration not given here. An outline of the steps:
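Rat liver microsomes (12.5 µg protein) in 0.1 M potassium phosphate with 2 mM DTT, pH 7.4, and 90 µM fatty-acid-free BSA. Compound added from DMSO stock and preincubated 15 min at 37 °C. [³H]oleoyl-CoA (10 µM final, 1 µCi) then added for 15 min at 37 °C. Cholesteryl [³H]oleate separated by silica TLC and counted by liquid scintillation.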
Background: Microsomes from liver hold many membrane-bound enzymes, among them those of drug oxidation.

Test [8] deals with Cricetinae gen. sp. Briefly: In vivo effect on cholesteryl esters in cholesterol-fed hamsters at a dose of 100(mpk). Format: functional. An outline of the steps: as §1
Test [9] deals with Cricetinae gen. sp. Briefly: In vivo effect on serum cholesterol level of cholesterol-fed hamsters at a dose of 100(mpk). Format: functional.

In the case of `CCCCCCCN(Cc1ccc(CC(C)(C)C)cc1)C(=O)Nc1ccc(F)cc1F` [CL-277082], it took a dose of 15 mg/kg to reach the 50% effect level in test [1] (ED50). For the same compound, the results for the Change in [2] and in test [3] were -85% and -29%, respectively.
Regarding `COc1cccc(C(Cc2ccccc2)NC(=O)C(c2ccccc2)c2ccccc2)c1` (configuration not stated), the Change in test [4] and in test [6] was 0% each time. For the same compound, the half-inhibitory concentration (IC50) in [5] turned out to be 1500 nM.
In the case of `COc1ccc(C(Cc2ccccc2)NC(=O)C(c2ccccc2)c2ccccc2)cc1` (configuration not stated), the Change in test [4] is -69%; in [6] it was -14%. The IC50 in test [5] amounted to 1500 nM.
For the compound `O=C(O)c1ccc(CC(NC(=O)C(c2ccccc2)c2ccccc2)c2ccccc2)cc1` (configuration not stated), the IC50 in test [5] was over 10000 nM.
For `O=C(NC(Cc1ccc(O)cc1)c1ccc(O)cc1)C(c1ccccc1)c1ccccc1` (configuration not stated), the Change in test [4] is given as -40%; in test [6], -20%. The compound also showed an inhibition in test [7] of 97%.
Regarding `CS(=O)(=O)Nc1ccc(CC(NC(=O)C(c2ccccc2)c2ccccc2)c2ccccc2)cc1` (configuration not stated), the figures for the Change in test [4] and in [6] were -32% and -17%, respectively. This compound registered a concentration for half-maximal inhibition (IC50) in [5] of 360 nM.
The compound `Nc1ccc(CC(NC(=O)C(c2ccccc2)c2ccccc2)c2ccccc2)cc1` (racemic) came in with an ED50 in [1] of 21 mg/kg. The Change was -60% in test [2] and -13% in test [3].
Turning to `CCCCCCCC/C=C\CCCCCCCC(=O)NC(Cc1ccccc1)c1ccccc1` (configuration not stated), the Change in test [8] is -23%; in test [9] it was -4%.
Take `O=C(NC(Cc1ccccc1)c1ncc[nH]1)C(c1ccccc1)c1ccccc1` (configuration not stated): in test [5], the half-inhibitory concentration (IC50) was over 10000 nM.
On to `Nc1ccc(CC(NC(=O)C(c2ccccc2)c2ccccc2)c2ccccc2)cc1` (single isomer, unassigned; (-)), for which the Change in test [4] is -81%; in test [6], 0%.
As for `O=C(O)c1ccc(C(Cc2ccccc2)NC(=O)C(c2ccccc2)c2ccccc2)cc1` (configuration not stated), the Change in test [4] and in test [6] was 0% throughout. The same compound gave a half-inhibitory concentration (IC50) in test [5] of 10000 nM.
For the compound `O=C(NC(Cn1ccnc1)c1ccccc1)C(c1ccccc1)c1ccccc1` (configuration not stated), the Change in [4] and in test [6] was 0% in each case. The compound also came in with a half-inhibitory concentration (IC50) in test [5] of 3500 nM.
Consider `CC(=O)Nc1ccc(CC(NC(=O)C(c2ccccc2)c2ccccc2)c2ccccc2)cc1` (configuration not stated), for which the results for the Change in [4] and in test [6] were 0% and -12%, respectively. The IC50 in [5] was determined as 350 nM.
`CCCCCCCCCCC(C)(C)C(=O)Nc1c(OC)cc(OC)cc1OC` [CL-976] gave a median effective dose (ED50) in test [1] of 20 mg/kg. Also, the figures for the Change in test [2] and in [3] were -67% and -10%, respectively.
`Nc1ccc(C(Cc2ccccc2)NC(=O)C(c2ccccc2)c2ccccc2)cc1` (configuration not stated): the results for the Change in test [4] and in test [6] were -24% and 0%, respectively. For the same compound, the 50% inhibitory concentration (IC50) in [5] is 2800 nM.
Take `CCCCCCCC/C=C\CCCCCCC(C)(C)C(=O)NC(Cc1ccc(N)cc1)c1ccccc1` (configuration not stated): the IC50 in test [5] amounted to 360 nM. Moreover, the Change in test [8] is -54%; in test [9] it was -24%.
On to `COc1ccccc1C(Cc1ccccc1)NC(=O)C(c1ccccc1)c1ccccc1` (configuration not stated), for which the Change in [4] is -51%; in test [6], 0%. The compound further yielded a concentration for half-maximal inhibition (IC50) in test [5] of 1800 nM.
On to `C[Si](C)(C)CCOCn1ccnc1C(Cc1ccccc1)NC(=O)C(c1ccccc1)c1ccccc1` (configuration not stated), for which the 50% inhibitory concentration (IC50) in test [5] was over 10000 nM.
As for `O=C(NC(Cc1ccccc1)c1cc[n+]([O-])cc1)C(c1ccccc1)c1ccccc1` (configuration not stated), the Change was -28% in test [4] and 0% in [6]. Moreover, the half-inhibitory concentration (IC50) in test [5] was over 10000 nM.
The corresponding values for `COc1ccc(CC(NC(=O)C(c2ccccc2)c2ccccc2)c2ccccc2)cc1` (configuration not stated) are -65%, -14% and 1600 nM.
`CCCCCCCCCC[Si](C)(C)CCC(=O)NC(Cc1ccc(C)cc1)c1ccccc1` (configuration not stated) returned an IC50 in test [5] of 300 nM. The results for the Change in [8] and in test [9] were 0% and -5%, respectively.
For the compound `COc1ccc(CC(NC(=O)C(c2ccccc2)c2ccccc2)c2cccc(OC)c2)cc1` (configuration not stated), the Change in [4] was 0%; in test [6], -20%. Also, in test [5], half-maximal inhibition (IC50) was put at 2400 nM.
The like results for `CCCCCCCn1ccnc1CC(NC(=O)C(c1ccccc1)c1ccccc1)c1ccccc1` (configuration not stated) were, in that order, 0%, 0% and 5000 nM.
On to `COC(=O)c1ccc(CC(NC(=O)C(c2ccccc2)c2ccccc2)c2ccccc2)cc1` (configuration not stated), for which the concentration for half-maximal inhibition (IC50) in test [5] was over 10000 nM.
Regarding `O=C(NC(Cc1ccccc1)c1cccnc1)C(c1ccccc1)c1ccccc1` (configuration not stated), the Change in test [4] is 0%; in test [6], -9%. The same compound displayed an IC50 in [5] of 4000 nM.
The corresponding values for `C[Si](C)(C)CCOCn1ccnc1CC(NC(=O)C(c1ccccc1)c1ccccc1)c1ccccc1` (configuration not stated) are -24%, 0% and 5000 nM.
In turn, `O=C(NC(Cc1ccccc1)c1ccccc1)C(c1ccccc1)c1ccccc1` (configuration not stated) yielded a half-inhibitory concentration (IC50) in test [5] of 460 nM. The Change is -15% in test [2] and 0% in test [3].
In test [5], `O=C(NC(Cc1ncc[nH]1)c1ccccc1)C(c1ccccc1)c1ccccc1` (configuration not stated) showed an IC50 of over 10000 nM.
For the compound `O=C(NC(Cc1ccc(O)cc1)c1ccccc1)C(c1ccccc1)c1ccccc1` (configuration not stated), the Change in [4] and in test [6] was 0% in each case. This compound registered an IC50 in [5] of 800 nM.
For `O=C(NC(Cc1ccccc1)c1ccncc1)C(c1ccccc1)c1ccccc1` (configuration not stated), the Change in [4] was -29%; in [6] it was -13%. Further, the IC50 in test [5] was 2300 nM.
Consider `Nc1cccc(CC(NC(=O)C(c2ccccc2)c2ccccc2)c2ccccc2)c1` (configuration not stated), for which the figures for the Change in [4] and in test [6] were -31% and -15%, respectively. In [5], half-maximal inhibition (IC50) was put at 5000 nM.
The corresponding values for `COc1ccc(CC(NC(=O)C(c2ccccc2)c2ccccc2)c2ccccc2)cc1OC` (configuration not stated) are -26%, -21% and 500 nM.
The like results for `O=C(NC(Cc1ccccc1)c1ccc(O)cc1)C(c1ccccc1)c1ccccc1` (configuration not stated) were, in that order, -69%, -14% and 1000 nM.
Take `O=C(NC(Cc1ccncc1)c1ccccc1)C(c1ccccc1)c1ccccc1` (configuration not stated): the values for the Change in test [4] and in test [6] were -52% and -10%, respectively. In test [5], this compound yielded an IC50 of 1800 nM.
Consider `O=C(NC(Cc1ccccc1)c1cccc(O)c1)C(c1ccccc1)c1ccccc1` (configuration not stated), for which the Change in [4] was -19%; in [6] it was -17%. For the same compound, the inhibition in [7] is 88%.
On to `COc1ccc(CC(NC(=O)C(c2ccccc2)c2ccccc2)c2ccc(OC)cc2)cc1` (configuration not stated), for which the figures for the Change in [4] and in test [6] were -32% and 0%, respectively. In test [5], this compound yielded an IC50 of over 10000 nM.
As to `Nc1ccc(CC(NC(=O)C(c2ccccc2)c2ccccc2)c2ccccc2)cc1` (stereo in doubt; (+)-5), in test [4], the Change stood at 0%.
